“Also recorded” adds a separate entry of the source.
What was measured:
male C57BL/6J mice [1] = test: Serum markers of liver and kidney damage after single subcutaneous injection; format: in vivo, mouse; details: single sc dose 1, 3, 10 mg/kg; dose stated in the value
In short: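 All mice from the single sc dose groups (1, 3, 10 mg/kg in 25% DMSO/saline, n = 4, 9-day observation) were bled retro-orbitally. Serum was obtained by centrifugation at 6000 rpm for 5 min. ALT, AST, total bilirubin, BUN and creatinine were measured externally, blinded to animal identity.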

male C57BL/6J mice [2] = test: Serum markers of liver and kidney damage after multiple subcutaneous injections; format: in vivo, mouse; details: 1 mg/kg sc every 3 days, three injections
In short: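 Male C57BL/6J mice, 8 weeks old, were dosed in groups of three with 1 mg/kg sc every 3 days for three injections and sacrificed 2 days after the last. Weight was recorded on injection days and at the end point. Retro-orbital blood was spun at 6000 rpm for 5 min. Serum ALT, AST, total bilirubin, BUN and creatinine were assayed blinded.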

male C57BL/6J mice [3] = test: Histopathology after single subcutaneous injection; format: in vivo, mouse; details: for Organ toxicity by histopathology, overall: single sc dose, any dose level tested (1, 3, 10 mg/kg)
In short: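 After the single sc dose (1, 3 or 10 mg/kg, 25% DMSO/saline, 9-day observation), two representative mice per group were fixed in 10% formalin. A veterinary pathologist examined cecum, duodenum, heart, ileum, kidney, liver, lung, pancreas, spleen and stomach, blinded to animal identity.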

male C57BL/6J mice [4] = test: Escalating single dose subcutaneous injections: animal weight and behavior; format: in vivo, mouse; details: for Weight loss: single sc injection at 1, 3, and 10 mg/kg, observed 9 days
In short: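 Male C57BL/6J mice, 8 weeks old, were acclimatised 3 days after arrival. Groups of four received one sc dose of 1, 3 or 10 mg/kg in up to 200 μL 25% DMSO/saline. Doses were set by UV/vis using ε 69 500 M–1·cm–1 near 315 nm. Mice were weighed daily for 9 days, then sacrificed. Humane end point was visible duress or weight loss over 15% of starting weight.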

male C57BL/6J mice [5] = test: Histopathology after multiple subcutaneous injections; format: in vivo, mouse
p21, IGFBP3, and GADD45A = test: Quantitative RT-PCR of p53 responsive genes; format: cell-based; details: LNCaP cells, 1, 3, 10 μM, 72 h
In short: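 LNCaP cells were seeded at 50 000 per well, left to adhere 36–48 h, and treated with 1, 3 or 10 μM test compound for 72 h. Total RNA was extracted on columns and reverse transcribed. p21, IGFBP3 and GADD45A were quantified by SYBR Green real-time PCR relative to β-glucuronidase, in biological replicates.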

RPB1 = RPB1 protein ELISA; format: cell-based; details: LNCaP cells
In short: (§1)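 LNCaP cells were treated with 10 μM test compound for 72 h. Controls were DMSO vehicle and 1 μM doxorubicin for 24 h. RPB1 was measured with an RPB1-specific ELISA kit and total p53 with a pan-p53 ELISA kit, each following the kit instructions, in biological triplicates.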

p53 = p53 protein ELISA; format: cell-based; details: LNCaP cells
In short: as §1

LNCaP cells = test: Alkaline comet assay; format: cell-based; details: 10 μM, 48 h
In short: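 LNCaP cells were seeded at 100 000 per well and left to adhere 36–48 h. They were then exposed to 10 μM test compound for 48 h, with 5 μM doxorubicin for 4 h as the comparator. DNA damage was assessed with a commercial comet kit after gentle harvest in PBS. Slides were imaged by confocal microscopy at 10×, and more than 100 comets were scored per condition as percentage of DNA in the tail.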

male C57BL/6J mice [6] = test: Hematological analysis of wild-type mice after six injections; format: in vivo, mouse; details: six injections sc 1 mg/kg, before treatment vs at sacrifice
In short: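 Five healthy male C57BL/6J mice were bled retro-orbitally into K2EDTA tubes for baseline haematology and allowed 1 week to recover. They then received test compound 1 mg/kg sc in 20% DMSO/normal saline every 3 days for six injections. They were bled again 2 days after the final injection and euthanised. Serum and haematology samples were prepared separately; serum ALT, AST, total bilirubin, BUN and creatinine were measured. Data are the mean of five animals ± std.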

[7] = Liver microsomal stability; format: in vitro ADME; details: 1 mg/mL human liver microsomes, 37 °C, 60 min, with and without NADPH
In short: (§2)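 Test compound was incubated with 1 mg/mL human or mouse liver microsomes at 37 °C in 100 mM KH2PO4, 3 mM MgCl2, pH 7.4, with or without 2 mM NADPH. After 60 min, ice-cold methanol was added, samples sat on ice for 10 min or more, then were diluted with water and centrifuged. Analysis was by LC/MS/MS as percent remaining versus time zero, in duplicate.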

[8] = Liver microsomal stability; format: in vitro ADME; details: 1 mg/mL mouse liver microsomes, 37 °C, 60 min, with and without NADPH
In short: as §2

[9] = Serum levels after subcutaneous injection; format: in vivo, mouse; details: male C57BL/6J mice, 10 mg/kg sc
[10] = test system: liver tissue of male C57BL/6J mice; test: Liver uptake of fluorescein-polyamide conjugates; format: in vivo, mouse; details: 50 nmol (∼3 mg/kg), sacrificed 24 h later
[11] = 1 mg/kg sc every 3 days, three injections
[12] = single sc dose 3 mg/kg, 3 mg/kg

CN(CCCNC(=O)c1cccc(C(=O)O)c1)CCCNC(=O)c1cc(NC(=O)c2cc(NC(=O)c3cc(NC(=O)c4nc(NC(=O)C[C@@H](N)CNC(=O)c5cc(NC(=O)c6cc(NC(=O)c7cc(NC(=O)c8nccn8C)cn7C)cn6C)cn5C)cn4C)cn3C)cn2C)cn1C [Polyamide 2, ImPyPyPy-3-(R)^H2Nγ-ImPyPyPy∼NHMe∼IPA]
Elevation of serum markers of liver and kidney damage (in words) (male C57BL/6J mice [1]): severe elevation of AST, ALT, and total bilirubin at 10 mg/kg and to a lesser extent at 3 mg/kg; also recorded: elevated BUN at 10 mg/kg
Alteration of liver and kidney serum markers (in words) (male C57BL/6J mice [2]): elevated AST and ALT
Kidney lesions by histopathology (in words) (male C57BL/6J mice [3]; single sc dose 3 mg/kg): Moderate atypical tubular regeneration (karyomegaly, tubular attenuation, mitotic figures) and/or tubular epithelial necrosis and apoptosis
Liver lesions by histopathology (in words) (male C57BL/6J mice [3]; single sc dose 3 mg/kg): Mild hepatocellular necrosis and apoptosis
Liver lesions by histopathology (in words) (male C57BL/6J mice [3]; single sc dose 10 mg/kg): diffuse hepatocellular necrosis and apoptosis
Spleen lesions by histopathology (in words) (male C57BL/6J mice [3]; single sc dose 10 mg/kg): Mild lymphoid apoptosis in the white pulp of the spleen
Weight loss (male C57BL/6J mice [4]): significant weight loss only at 10 mg/kg
Kidney lesions by histopathology (in words) (male C57BL/6J mice [5]; [11]): mild variable tubular attenuation, karyomegaly, and epithelial necrosis and apoptosis
Liver lesions by histopathology (in words) (male C57BL/6J mice [5]; [11]): mild multifocal hepatocellular necrosis and apoptosis

CC(=O)N[C@H](CCNC(=O)c1cc(NC(=O)c2cc(NC(=O)c3cc(NC(=O)c4nccn4C)cn3C)cn2C)cn1C)C(=O)Nc1cn(C)c(C(=O)Nc2cc(C(=O)Nc3cc(C(=O)Nc4cc(C(=O)NCCCN(C)CCCNC(=O)c5cccc(C(=O)O)c5)n(C)c4)n(C)c3)n(C)c2)n1 [Polyamide 3, ImPyPyPy-2-(R)^AcHNγ-ImPyPyPy∼NHMe∼IPA]
Transcripts of p53 responsive genes p21, IGFBP3, and GADD45A (p21, IGFBP3, and GADD45A): induced by 3 in a dose-dependent fashion; also recorded: increased
Elevation of serum markers of liver and kidney damage (in words) (male C57BL/6J mice [1]): no elevation of these markers at the dose levels tested
RPB1 protein level (RPB1; 10 μM, 72 h): reduced RPB1 levels
Cellular level of p53 protein (p53; 10 μM, 72 h): increased
DNA damage (genomic fragmentation) by comet assay (LNCaP cells): no increase in genomic fragmentation; also recorded: did not result in increased DNA damage
Alteration of liver and kidney serum markers (in words) (male C57BL/6J mice [2]): no histopathologic lesions consistent with toxicity or alterations in liver and kidney serum markers
Organ toxicity by histopathology, overall (male C57BL/6J mice [3]): no detectable toxicity
Hematologic changes (in words) (male C57BL/6J mice [6]): No significant hematologic changes
Histopathologic lesions, overall (male C57BL/6J mice [5]; [11]): no histopathologic lesions consistent with toxicity

CC(=O)N[C@@H](CNC(=O)c1cc(NC(=O)c2cc(NC(=O)c3cc(NC(=O)c4nccn4C)cn3C)cn2C)cn1C)CC(=O)Nc1cn(C)c(C(=O)Nc2cc(C(=O)Nc3cc(C(=O)Nc4cc(C(=O)NCCCN(C)CCCNC(=O)c5cccc(C(=O)O)c5)n(C)c4)n(C)c3)n(C)c2)n1 [Polyamide 4, ImPyPyPy-3-(R)^AcHNγ-ImPyPyPy∼NHMe∼IPA]
Elevation of serum markers of liver and kidney damage (in words) (male C57BL/6J mice [1]): marked and severe elevations of AST, ALT, and total bilirubin at both 3 and 10 mg/kg; also recorded: significantly elevated creatinine and BUN at 10 mg/kg and elevated BUN at 3 mg/kg
Kidney lesions by histopathology (in words) (male C57BL/6J mice [3]; single sc dose 1 mg/kg): Milder tubular regeneration and karyomegaly
Liver lesions by histopathology (in words) (male C57BL/6J mice [3]; single sc dose 1 mg/kg): Mild hepatocellular necrosis and apoptosis
Spleen lesions by histopathology (in words) (male C57BL/6J mice [3]; single sc dose 3 mg/kg): Mild lymphoid apoptosis in the white pulp of the spleen
Kidney lesions by histopathology (in words) (male C57BL/6J mice [3]; [12]): Moderate atypical tubular regeneration (karyomegaly, tubular attenuation, mitotic figures) and/or tubular epithelial necrosis and apoptosis
Liver lesions by histopathology (in words) (male C57BL/6J mice [3]; [12]): multifocal bridging hepatocellular necrosis and apoptosis
Kidney lesions by histopathology (in words) (male C57BL/6J mice [3]; single sc dose 10 mg/kg): Moderate atypical tubular regeneration (karyomegaly, tubular attenuation, mitotic figures) and/or tubular epithelial necrosis and apoptosis
Liver lesions by histopathology (in words) (male C57BL/6J mice [3]; single sc dose 10 mg/kg): multifocal bridging hepatocellular necrosis and apoptosis
Spleen lesions by histopathology (in words) (male C57BL/6J mice [3]; single sc dose 10 mg/kg): Mild lymphoid apoptosis in the white pulp of the spleen
Behavior and appearance (male C57BL/6J mice [4]; single sc injection, 3 mg/kg): hunched posture, loss of mobility, and acute morbidity
Behavior and appearance (male C57BL/6J mice [4]; single sc injection, 10 mg/kg): hunched posture, loss of mobility, and acute morbidity
Dose tolerated (only tolerated at) (male C57BL/6J mice [4]; single sc injection, 1, 3, 10 mg/kg tested): 1 mg/kg
Percent intact after 1 h incubation [7]: less than 5%
Percent intact after 1 h incubation [8]: less than 5%
Kidney lesions by histopathology (in words) (male C57BL/6J mice [5]; 1 mg/kg sc, two injections): hyaline droplet accumulation
Liver lesions by histopathology (in words) (male C57BL/6J mice [5]; 1 mg/kg sc, two injections): marked hepatocellular necrosis and apoptosis

Cn1cc2cc1C(=O)NCCCC(=O)Nc1cn(C)c(n1)C(=O)Nc1cc(n(C)c1)C(=O)Nc1cc(n(C)c1)C(=O)Nc1cc(n(C)c1)C(=O)NCC[C@@H](N)C(=O)Nc1cn(C)c(n1)C(=O)Nc1cc(n(C)c1)C(=O)Nc1cc(n(C)c1)C(=O)N2 [Polyamide 5]
Elevation of serum markers of liver and kidney damage (in words) (male C57BL/6J mice [1]): caused levels of ALT and AST to increase in a dose-dependent manner
Organ toxicity by histopathology, overall (male C57BL/6J mice [3]): did affect the kidney and liver
Weight loss (male C57BL/6J mice [4]): did not cause significant weight loss; also recorded: less effect on animal weight than 1
Serum bioavailability after subcutaneous injection [9]: bioavailable

CC(=O)N[C@H](CCNC(=O)c1cc(NC(=O)c2cc(NC(=O)c3cc(NC(=O)c4nccn4C)cn3C)cn2C)cn1C)C(=O)Nc1cn(C)c(C(=O)Nc2cc(C(=O)Nc3cc(C(=O)Nc4cc(C(=O)NCCCN(C)CCCNC(=S)Nc5ccc(-c6c7ccc(=O)cc-7oc7cc(O)ccc67)c(C(=O)O)c5)n(C)c4)n(C)c3)n(C)c2)n1 [Polyamide 8]
Nuclear fluorescence in liver sections [10]: less nuclear fluorescence in liver sections than the other FITC–polyamide conjugates

CC(=O)N[C@@H](CNC(=O)c1cc(NC(=O)c2cc(NC(=O)c3cc(NC(=O)c4nccn4C)cn3C)cn2C)cn1C)CC(=O)Nc1cn(C)c(C(=O)Nc2cc(C(=O)Nc3cc(C(=O)Nc4cc(C(=O)NCCCN(C)CCCNC(=S)Nc5ccc(-c6c7ccc(=O)cc-7oc7cc(O)ccc67)c(C(=O)O)c5)n(C)c4)n(C)c3)n(C)c2)n1 [Polyamide 9]
Nuclear fluorescence in liver sections [10]: the most intense nuclear fluorescence in liver sections

COc1cccc2c1C(=O)c1c(O)c3c(c(O)c1C2=O)C[C@@](O)(C(=O)CO)C[C@@H]3O[C@H]1C[C@H](N)[C@H](O)[C@H](C)O1 [doxorubicin, reference compound]
RPB1 protein level (RPB1; 1 μM, 24 h): decreases
Cellular level of p53 protein (p53; 1 μM, 24 h): increases
